From PMC6409185 (Investigational new drugs, 2018)

Tests used:
Assay type in all cases: biochemical
Conditions in all cases: relaxation assay in the presence of 100 μM compound
[1] = test system: Calf Topo I (cTopo I); test: Relaxation assay for eukaryotic Topo I
Outline: (§1)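 Commercial calf or human Topo I, 1 unit (the amount that fully relaxes 0.3 μg supercoiled pBR322), with 0.3 μg supercoiled pBR322 and test compound in 50 mM Tris-HCl pH 7.5, 100 mM NaCl, 10 mM MgCl2, 1 mM DTT, 50 μg/ml BSA. Run 15 min at 37°C, stopped with 25 mM EDTA. Products run on 1.2% agarose in TAE (2 V/cm, 15 h), stained with ethidium bromide, imaged and quantified.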

[2] = biological target: T1, hTopo I (Homo sapiens, UniProt P11387); test: Relaxation assay for eukaryotic Topo I
T1 sequence (P11387 1-765): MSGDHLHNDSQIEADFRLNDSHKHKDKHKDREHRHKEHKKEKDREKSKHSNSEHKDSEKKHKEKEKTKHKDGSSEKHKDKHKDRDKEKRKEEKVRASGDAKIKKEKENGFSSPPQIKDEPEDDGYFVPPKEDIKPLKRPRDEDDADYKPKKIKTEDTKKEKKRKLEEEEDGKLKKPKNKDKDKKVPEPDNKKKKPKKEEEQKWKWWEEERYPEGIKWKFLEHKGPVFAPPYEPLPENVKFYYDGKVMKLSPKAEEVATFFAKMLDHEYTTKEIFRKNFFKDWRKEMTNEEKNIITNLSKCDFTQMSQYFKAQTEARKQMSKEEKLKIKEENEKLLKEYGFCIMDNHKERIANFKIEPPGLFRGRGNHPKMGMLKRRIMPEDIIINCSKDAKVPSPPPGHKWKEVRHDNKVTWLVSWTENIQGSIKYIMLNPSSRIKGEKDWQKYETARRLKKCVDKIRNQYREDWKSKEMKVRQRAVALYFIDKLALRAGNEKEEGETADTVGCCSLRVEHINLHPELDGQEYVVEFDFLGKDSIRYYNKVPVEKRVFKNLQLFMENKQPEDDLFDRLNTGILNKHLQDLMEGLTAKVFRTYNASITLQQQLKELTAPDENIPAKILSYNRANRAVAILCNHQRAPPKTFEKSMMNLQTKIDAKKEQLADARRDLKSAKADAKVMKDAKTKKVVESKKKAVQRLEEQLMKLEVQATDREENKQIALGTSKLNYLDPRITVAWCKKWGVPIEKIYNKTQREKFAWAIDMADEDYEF
Outline: as §1

[3] = biological target: E. coli Topo I (Escherichia coli, UniProt P06612); test: Relaxation assay with E. coli Topo I
E. coli Topo I, sequence (P06612 whole entry): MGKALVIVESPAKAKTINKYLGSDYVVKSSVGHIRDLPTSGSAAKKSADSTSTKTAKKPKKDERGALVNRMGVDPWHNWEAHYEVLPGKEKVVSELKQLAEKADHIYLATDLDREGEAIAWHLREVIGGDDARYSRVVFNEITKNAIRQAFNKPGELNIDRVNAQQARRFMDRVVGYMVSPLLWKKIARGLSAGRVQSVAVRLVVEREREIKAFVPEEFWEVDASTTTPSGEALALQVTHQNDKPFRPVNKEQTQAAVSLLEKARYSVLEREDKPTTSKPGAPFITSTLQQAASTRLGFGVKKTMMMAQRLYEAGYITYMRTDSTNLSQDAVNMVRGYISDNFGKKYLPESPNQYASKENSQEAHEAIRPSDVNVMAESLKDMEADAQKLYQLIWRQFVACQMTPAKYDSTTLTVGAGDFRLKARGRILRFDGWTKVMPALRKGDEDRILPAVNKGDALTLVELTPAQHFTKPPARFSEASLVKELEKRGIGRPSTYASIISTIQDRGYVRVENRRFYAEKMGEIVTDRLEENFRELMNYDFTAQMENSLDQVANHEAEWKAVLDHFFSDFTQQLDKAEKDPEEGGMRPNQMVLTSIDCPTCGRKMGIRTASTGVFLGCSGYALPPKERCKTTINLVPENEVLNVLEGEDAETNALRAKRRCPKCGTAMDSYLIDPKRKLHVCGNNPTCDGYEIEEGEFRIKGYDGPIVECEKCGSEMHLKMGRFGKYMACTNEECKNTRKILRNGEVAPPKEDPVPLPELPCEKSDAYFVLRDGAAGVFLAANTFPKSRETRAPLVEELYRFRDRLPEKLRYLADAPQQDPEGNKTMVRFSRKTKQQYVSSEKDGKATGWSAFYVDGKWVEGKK

COc1c(N2CC[C@@H](CN)C2)c(F)cc2c(=O)c(C(=O)O)cn(C3CC3)c12 [UING-5-249]
No^2: inhibition of cTopo I [1] | inhibition of hTopo I [2] | inhibition of E. coli Topo I [3]
